# CYP2C9 activ: CYP2C9 (human) activation; recombinant CYP2C9, luciferin-H conversion, luminescence; hits give high values; factor 1 = untreated enzyme, 0 = blocked; activation factor at 5 µM; actives 1.4% (n = 96,000);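 active = activation factor of 2 or more for CYP2C9 at a 5 µM dose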;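 note: 0 = sulfaphenazole-blocked wells and 1 = vehicle-only wells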
# CYP2C19 act: cytochrome P450 2C19 (human) activation; AID 1025; P33261; recombinant CYP2C19, luciferin-H EGE luminescence; hits give high values; 0 = fully inhibited enzyme, 1 = untreated enzyme; activation factor at 5 µM; 96,000 tested, under 10 active;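 active = activation factor of at least 2 at 5 µM in the primary screen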;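 note: 0 = wells with 2.5 mM tranylcypromine and 1 = vehicle-only wells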
# Target sequence (P33261 whole entry, looked up): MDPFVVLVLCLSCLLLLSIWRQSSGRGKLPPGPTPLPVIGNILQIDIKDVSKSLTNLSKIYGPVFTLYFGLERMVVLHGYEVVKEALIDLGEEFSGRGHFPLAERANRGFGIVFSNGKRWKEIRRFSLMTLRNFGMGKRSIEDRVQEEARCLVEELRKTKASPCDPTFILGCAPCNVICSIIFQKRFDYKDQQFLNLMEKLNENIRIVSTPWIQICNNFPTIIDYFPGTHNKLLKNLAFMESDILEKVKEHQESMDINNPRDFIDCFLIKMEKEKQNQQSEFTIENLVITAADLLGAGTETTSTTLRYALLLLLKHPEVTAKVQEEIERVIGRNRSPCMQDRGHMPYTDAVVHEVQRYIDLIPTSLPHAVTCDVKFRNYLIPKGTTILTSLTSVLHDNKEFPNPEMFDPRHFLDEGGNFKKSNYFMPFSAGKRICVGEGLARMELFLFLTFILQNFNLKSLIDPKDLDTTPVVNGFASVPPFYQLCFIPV
# tolC growth inh: E. coli tolC mutant growth inhibition; AID 573; E. coli BW25113 tolC mutant growth, OD615; actives 2.2% (n = 65,000); growth inhibition, % at 10 µM (by protocol);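 active = growth inhibition at or above a cutoff equal to the mean over every tested compound plus 3 SD, cut at about 60% in these data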;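 note: growth measured after 20 h incubation at 37 °C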
#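 Test system: tolC-deleted E. coli BW25113 | Medium: LB with kanamycin 50 µg/mL | Compound dosing: Single concentration, 10 µM final per compound | Schedule: 37 °C, 20 h exposure | Measured by: OD at 615 nm | Evaluation: Percent growth inhibition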
# Ecoli WT expand: E. coli BW25113 growth inhibition, expanded screen | OD600 absorbance | growth inhibition, % at 100 µM | actives 0.15% (n = 98,000) | AID 710;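 active = growth inhibition above about 50% at one test dose, limit read from the data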;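 note: growth measured after 20 h incubation at 37 °C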
# CYP2C19 inh: inhibitors of human CYP2C19; AID 778; CYP2C19 Supersomes, luciferin-H EGE luminescence, 30 min; actives 21% (n = 96,000); P33261; inhibition, % at 5 µM;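 active = CYP2C19 inhibition above a set limit at 5 µM in the primary screen, cut at about 50% in these data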;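 note: plate controls were negative control wells for no effect and 2.5 mM tranylcypromine positive control for full effect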
# CYP2C9 inh: blocks human cytochrome P450 2C9. P11712. AID 777. inhibition, % at 5 µM. CYP2C9 Supersomes, luciferin-H conversion, luminescence. actives 20% (n = 96,000);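 active = blocking of liver enzyme CYP2C9 beyond about 50% at 5 µM, limit read from the data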
# Starred values were filed as active, the others as inactive; nt = no result given. An excerpt weighted towards active compounds, which were near 29% of everything screened.
SMILES,CYP2C9 activ,CYP2C19 act,tolC growth inh,Ecoli WT expand,CYP2C19 inh,CYP2C9 inh
CCCCn1c(NC(=O)c2ccc(F)cc2)c(C#N)c2nc3ccccc3nc21,nt,nt,88*,nt,nt,nt
CCCCCOC(=O)Cn1c(SCC(=O)Nc2ccccc2)nc2c1c(=O)[nH]c(=O)n2C,0.8,0.8,3,-2,24,22
CCOC(=O)N1CCC(n2c(=S)[nH]c3ccccc3c2=O)CC1,0.2,0.9,nt,0,14,81*
COc1cccc(C(=O)OCC(=O)Nc2ccccc2N2CCOCC2)c1,0.5,0.6,24,2,39,51*
CC1=C(C(=O)Nc2ccccc2C)C(c2ccc(C)o2)C2=C(CCCC2=O)N1 (stereo not given),0.4,0.3,3,3,69*,57*
Cn1c(=O)n(CCOc2ccc(Cl)cc2Cl)c2ccccc21,0.9,0.8,nt,-5,18,13
O=C(CN1C(=O)c2ccccc2S1(=O)=O)Nc1ccccc1,0.8,0.5,nt,3,49,18
Cc1cc(C=O)c(C)n1-c1ccc(N2CCCC2)c([N+](=O)[O-])c1,0.6,0.3,nt,-6,70*,44
CCOc1ccccc1C(=O)n1nc(C)cc1C,1,0.9,nt,13,6,4
COC(=O)c1cn(CC(=O)N2CCCCCC2)c2ccccc12,0.8,0.1,-2,-1,92*,23
CCOC(=O)CSc1nnc(CNC(=O)c2ccc(OC)cc2)n1C1CCCCC1,0.9,0.2,-6,1,75*,15
COc1ccc(CNC(=O)c2cccc3c2C(=O)N(Cc2cccnc2)C3)cc1,0.2,0.5,-5,7,55*,76*
COc1ccc(S(=O)(=O)N2CCC(C(=O)N3CCCCC3)CC2)cc1Cl,0.8,0.1,nt,8,92*,20
COc1ccc(NCC(=O)Nc2ccc(Cl)cc2C)c(OC)c1,0,0.1,21,7,93*,99*
CCC(=O)Nc1ccc(F)c(Cl)c1,1.1,1,-6,3,5,-6
COc1ccccc1-c1nn2c(-c3ccc(C(C)(C)C)cc3)nnc2s1,0.4,1,11,nt,-2,56*
COc1ccccc1OCCn1cc(C(=O)c2ccco2)c2ccccc21,0.2,0.8,50,-19,25,84*
Cc1ccc(NC(=S)N2CCC(c3nc4ccccc4s3)CC2)cc1C,0.9,1,nt,-7,0,9
O=C(COC(=O)CCC(=O)c1ccc2c(c1)OCCO2)NCc1ccc2c(c1)OCO2,0.2,0.5,13,-3,50,81*
NC(=O)c1sc2nc(N3CCCCC3)c3c(c2c1N)CCCC3,0.3,0.6,17,1,43,68*
COc1ccc(N=C2C(=O)Nc3c(C)cccc32)cc1,0.9,1,-9,11,-2,5
O=C(CNS(=O)(=O)c1ccc2ccccc2c1)OCC(=O)c1ccc(Br)s1,2.3*,0.7,nt,-7,29,-132
CN1CCN(S(=O)(=O)c2ccc(Br)c3nsnc23)CC1,1.2,0.8,nt,-4,24,-17
O=c1c2sc3nc(N4CCOCC4)c4c(c3c2ncn1CCc1ccccc1)CCCC4,0.4,0.5,nt,-5,52*,61*
O=C1c2cccnc2C(Nc2ccc(S(=O)(=O)N3CCCCC3)cc2)N1Cc1ccccc1 (stereo not given),0.7,0.9,8,-8,13,33
SMILES,CYP2C9 activ,CYP2C19 act,tolC growth inh,Ecoli WT expand,CYP2C19 inh,CYP2C9 inh
COc1ccc(CNC2CCCCC2C)c(OC)c1 (stereo not given),0.9,0.4,-10,-2,62*,7
Cc1ccc(S(=O)(=O)N2CCN(S(=O)(=O)c3ccc(C)cc3)C2)cc1,0.3,0.7,nt,-3,30,68*
COC(=O)CSc1nnc([C@H](Cc2ccccc2)NC(=O)OC(C)(C)C)o1,1,0.9,-4,-4,12,2
CCOc1ccccc1N(CC(=O)NC1CCCC1)C(=O)CCCC(=O)Nc1ccccn1,0.7,0.9,-9,-3,13,28
COc1ccc(N2CCCCn3c2nc2c3c(=O)n(C)c(=O)n2C)cc1,0.6,0.7,-2,3,32,36
Cc1ccc(N2C(=O)N(CC(=O)N3CCCc4ccccc43)C(=O)C2C)cc1 (stereo not given),1,0.9,nt,7,12,4
COc1ccc(C(=O)Nc2ccccc2C(=O)NCCCn2ccnc2)cc1,0,0.2,-2,1,85*,100*
Cc1ccc2c(c1)c1ncnc(N3CCC4(CC3)OCCO4)c1n2C,0.4,0.9,18,4,12,62*
c1ccc(-c2nc(NC3CC3)nc(-n3ccnc3)n2)cc1,0.8,0.9,9,-12,11,18
N#Cc1ccc(Cl)cc1NC(=O)COC(=O)c1ccc(S(=O)(=O)N2CCCC2)cc1,1,1,nt,6,-3,0
O=C(O)Cc1ccc(NC(=O)c2ccc(NC(=O)c3ccco3)cc2)cc1,0.9,0.8,nt,-9,23,7
O=C(CSc1ncn[nH]1)NCc1ccccc1,1.1,0.9,nt,10,9,-10
COC(=O)C1(C)Nc2ccccc2C(=O)N1c1ccccc1C (stereo not given),0.8,0.6,-13,-1,37,19
COC(=O)CSc1nnc(CNC(=O)c2ccccc2OC)n1-c1ccc(OC)cc1,1,1.1,-5,8,-11,-3
CC1CCC(NC(=O)CN2C(=O)C3CCCN3c3ncc(Cl)cc32)CC1 (stereo not given),0.6,0.6,16,0,38,44
CC(=O)N1c2c(cc(Br)cc2S(=O)(=O)N2CCN(c3ccccn3)CC2)CC1C (stereo not given),0.3,0.7,22,-3,31,67*
C=CCn1c(SCC(=O)NCCOC)nc2scc(-c3ccco3)c2c1=O,0.2,0.2,1,-1,78*,83*
CCN(C(=O)C1CCN(S(=O)(=O)c2ccc3c(c2)oc(=O)n3C)CC1)c1cccc(C)c1,1,0.9,nt,-3,10,0
CC(C)CC(=O)NC(NC(=S)Nc1sc2c(c1C#N)CCCC2)C(Cl)(Cl)Cl (stereo not given),0,0.5,nt,-1,53*,100*
COC(=O)c1ccc(CSc2nnnn2C)o1,0.9,0.7,-14,-2,29,7
O=C(NCc1ccccc1)c1cnsn1,1,1,-10,9,-2,-4
CC(C)(C)NC(=O)C(c1ccco1)N(C(=O)Cn1nnc(-c2ccc(F)cc2)n1)c1ccccc1F (stereo not given),0.9,0.8,71*,0,23,12
CCOC(=O)/C(C#N)=C/c1cc(C)n(-c2ccc(C)cc2)c1C,0.4,0.8,nt,-14,16,55*
CCCCC(c1nnnn1C1CCCC1)N1CCN(C2CCCCC2)CC1 (stereo not given),0.7,0.9,-23,-3,12,27
CC(C)N(CCO)C(=O)C(c1ccccc1)c1ccccc1,0.4,0.1,-3,-5,90*,59*
